Test results: ChEMBL document CHEMBL4152387, “Discovery of a Potent Grp94 Selective Inhibitor with Anti-Inflammatory Efficacy in a Mouse Model of Ulcerative Colitis” (J Med Chem, 2018)
Active and inactive are the calls of the source. The rule behind the calls is not given here.

How the values were obtained:
[1] = Ratio of Kd for human His-tagged biotinylated HSP90alpha N-terminal domain (1 to 236 residues) to Kd for dog His-tagged biotinylated GRP94 N41 deletion mutant (69 to 337 residues)
Mus musculus [2] = test: Anti-inflammatory activity in C57BL/6 mouse model of DSS-induced ulcerative colitis assessed reduction in p65 expression in colonic tissues at 10 to 30 mg/kg, ip qd co-administrated with DSS measured on day 7 post dose; assay type: functional, organism-based
How it was run: (§1)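 DSS colitis in male C57BL/6 mice (3% DSS, 7 days, ip qd 10 or 30 mg/kg, vehicle controls); colons flash-frozen at day 7, homogenized in lysis buffer with protease/phosphatase inhibitors. Equal protein by BCA run on SDS-PAGE, PVDF, 1% BSA block, primary antibodies 37 °C 1 h then 4 °C overnight, DyLight 800 secondary, infrared scan; β-actin loading control.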

Mus musculus [3] = test: Anti-inflammatory activity in ip dosed C57BL/6 mouse model of DSS-induced ulcerative colitis assessed reduction in TNFalpha levels in serum co-administrated once daily with DSS measured on day 7 post dose by ELISA; assay type: functional, organism-based
How it was run: (§2)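 DSS colitis in male C57BL/6 mice (3% DSS in water, 7 days, ip qd co-dosing, vehicle controls). Serum and colons taken at sacrifice on day 7; colon homogenate supernatants and serum assayed for mouse TNFα and IL-6 by ELISA kits; n = 5 samples per group.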

[4] = Inhibition of FITC-geldanamycin binding to dog GST-tagged GRP94 N41 deletion mutant (69 to 337 residues) expressed in Escherichia coli BL21star (DE3) after 4 hrs by GM-FITC-based FP assay; set-up: species or system Canis lupus familiaris
Mus musculus [5] = test: Anti-inflammatory activity in ip dosed C57BL/6 mouse model of DSS-induced ulcerative colitis assessed reduction in TNFalpha levels in colonic tissues co-administrated once daily with DSS measured on day 7 post dose by ELISA; assay type: functional, organism-based; how it was run: as §2
[6] = biological target: T1, Heat shock protein HSP 90-alpha (Homo sapiens, UniProt P07900); test: Binding affinity to human His-tagged HSP90alpha N-terminal domain (1 to 236 residues) expressed in Escherichia coli BL21star (DE3) dissociation constant by biolayer interferometry; settings: read-out: K
How it was run: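 Biotinylated His-tagged N-terminal protein, labelled in PBS pH 7.4 at one molar ratio with excess biotin removed by overnight dialysis, was loaded at 400 nM final onto streptavidin biosensors pre-wetted 10 min in kinetics buffer (PBS, 0.05% BSA, 0.01% Tween-20). Four compound concentrations in kinetics buffer were then tested for binding, with all data collected at 30 °C.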

Mus musculus [7] = test: In-vivo inhibition of HSP90/HSP70 pathway in C57BL/6 mouse model of DSS-induced ulcerative colitis assessed as effect on Akt expression in colonic tissues at 10 to 30 mg/kg, ip qd co-administrated with DSS measured on day 7 post dose; assay type: organism-based; how it was run: as §1
Mus musculus [8] = test: Subacute toxicity in C57BL/6 mouse assessed as effect on lung at 30 to 90 mg/kg, ip qd for 2 weeks by hematoxylin and eosin staining analysis; assay type: organism-based; settings: in vivo, 336 h
Mus musculus [9] = test: Anti-inflammatory activity in C57BL/6 mouse model of DSS-induced ulcerative colitis assessed mortality at 30 mg/kg, ip qd co-administrated with DSS measured on day 7 post dose; assay type: functional, organism-based
How it was run: (§3)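 Male C57BL/6 mice (20−22 g), randomized, n = 8 per group; 3% DSS (36−50 KD) in drinking water for 7 days, with compound given ip once daily alongside; normal and disease controls received vehicle. Deaths counted at day 7.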

Mus musculus [10] = test: Anti-inflammatory activity in C57BL/6 mouse model of DSS-induced ulcerative colitis assessed mortality at 10 mg/kg, ip qd co-administrated with DSS measured on day 7 post dose; assay type: functional, organism-based; how it was run: as §3
Mus musculus [11] = test: Anti-inflammatory activity in C57BL/6 mouse model of DSS-induced ulcerative colitis assessed reduction in colon shortening at 10 to 30 mg/kg, ip qd co-administrated with DSS measured on day 7 post dose; assay type: functional, organism-based
How it was run: (§4)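 Male C57BL/6 mice (20−22 g), n = 8 per group, 3% DSS in drinking water 7 days plus ip qd dosing at 10 or 30 mg/kg; vehicle controls. Sacrificed at day 7, colons collected; colon length measured and H&E-stained colon sections examined.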

Mus musculus [12] = test: Anti-inflammatory activity in C57BL/6 mouse model of DSS-induced ulcerative colitis assessed reduction in colonic tissue damage at 10 to 30 mg/kg, ip qd co-administrated with DSS measured on day 7 post dose; assay type: functional, organism-based; how it was run: as §4
[13] = biological target: T1, Heat shock protein HSP 90-alpha; test: Inhibition of FITC-geldanamycin binding to human His-tagged HSP90alpha N-terminal domain (1 to 236 residues) expressed in Escherichia coli BL21star (DE3) at 100 uM after 4 hrs by FP assay relative to control
How it was run: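 Hsp90αN (15 nM final) with GM-FITC (6 nM final) and compound in HEPES/KCl/MgCl2 buffer pH 7.4 with NP40, DTT, BGG; 4 h at 4 °C in dark; FP at ex 485/em 535 nm; inhibition computed against GM-FITC-only and protein-plus-probe controls; n = 3.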

Canis lupus familiaris = organism: Canis lupus familiaris; test: Binding affinity to dog His-tagged biotinylated GRP94 N41 deletion mutant (69 to 337 residues) expressed in Escherichia coli BL21star (DE3) assessed as dissociation constant by biolayer interferometry
How it was run: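 His-tagged Grp94N biotinylated at one molar ratio in PBS pH 7.4, dialysed overnight, loaded at 400 nM on streptavidin biosensors after 10 min prewetting in PBS, 0.05% BSA, 0.01% Tween-20. Four compound concentrations in this buffer tested; binding recorded at 30 °C by biolayer interferometry.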

Mus musculus [14] = test: Subacute toxicity in C57BL/6 mouse assessed as effect on kidneys at 30 to 90 mg/kg, ip qd for 2 weeks by hematoxylin and eosin staining analysis; assay type: organism-based; settings: in vivo, 336 h
[15] = biological target: T1, Heat shock protein HSP 90-alpha; test: Inhibition of HSP90alpha in human PANC1 cells assessed as up-regulation of Hsp70 at 1 to 5 uM after 36 hrs by Western blot analysis; assay type: cell-based
How it was run: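 Panc-1 cells treated 36 h; total protein lysate with protease/phosphatase inhibitors; equal protein by BCA on SDS-PAGE, PVDF, Western blot for Hsp70 and Akt, β-actin loading control; AT13387 reference.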

Endoplasmin = Endoplasmin (Homo sapiens, UniProt P14625); test: Inhibition of GRP94 in human PANC1 cells assessed as down-regulation of integrin alpha2 levels after 36 hrs by Western blot analysis; assay type: cell-based
Sequence of Endoplasmin (P14625 whole entry): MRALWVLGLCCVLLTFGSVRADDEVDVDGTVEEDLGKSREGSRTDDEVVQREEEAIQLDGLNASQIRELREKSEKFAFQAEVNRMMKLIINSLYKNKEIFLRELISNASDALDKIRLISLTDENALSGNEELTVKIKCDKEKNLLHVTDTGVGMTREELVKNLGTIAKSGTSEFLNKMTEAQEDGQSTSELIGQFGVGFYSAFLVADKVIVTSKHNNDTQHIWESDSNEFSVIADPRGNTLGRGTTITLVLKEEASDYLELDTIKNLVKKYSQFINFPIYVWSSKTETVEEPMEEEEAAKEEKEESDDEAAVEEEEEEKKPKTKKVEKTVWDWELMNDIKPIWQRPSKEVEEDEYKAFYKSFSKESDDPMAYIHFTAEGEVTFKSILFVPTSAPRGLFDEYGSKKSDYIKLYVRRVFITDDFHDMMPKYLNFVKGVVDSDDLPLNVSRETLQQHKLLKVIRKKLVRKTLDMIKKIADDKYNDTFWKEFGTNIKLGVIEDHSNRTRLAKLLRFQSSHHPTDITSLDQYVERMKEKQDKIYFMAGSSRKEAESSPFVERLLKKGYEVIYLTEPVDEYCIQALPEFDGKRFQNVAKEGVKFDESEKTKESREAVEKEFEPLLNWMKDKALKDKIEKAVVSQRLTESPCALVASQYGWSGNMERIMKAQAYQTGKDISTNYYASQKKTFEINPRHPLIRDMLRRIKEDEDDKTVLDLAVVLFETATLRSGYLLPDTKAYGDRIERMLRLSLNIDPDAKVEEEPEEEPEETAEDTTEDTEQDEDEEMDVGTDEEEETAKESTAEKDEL
How it was run: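 Panc-1 cells treated 36 h at indicated concentrations; cell surface protein extracted with a membrane-fractionation kit; Western blot for integrin α2 and αL with β-actin loading control, infrared fluorescent secondary detection.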

Mus musculus [16] = test: Anti-inflammatory activity in ip dosed C57BL/6 mouse model of DSS-induced ulcerative colitis assessed reduction in IL6 levels in colonic tissues co-administrated once daily with DSS measured on day 7 post dose by ELISA; assay type: functional, organism-based; how it was run: as §2
Mus musculus [17] = test: Subacute toxicity in C57BL/6 mouse assessed as effect on spleen at 30 to 90 mg/kg, ip qd for 2 weeks by hematoxylin and eosin staining analysis; assay type: organism-based; settings: in vivo, 336 h
Mus musculus [18] = test: Anti-inflammatory activity in C57BL/6 mouse model of DSS-induced ulcerative colitis assessed reduction in TLR2 expression in colonic tissues at 10 to 30 mg/kg, ip qd co-administrated with DSS measured on day 7 post dose; assay type: functional, organism-based; how it was run: as §1

In the case of `CC(C)c1ccc(-c2ccc(N[C@H]3CC[C@H](O)CC3)c(C(N)=O)c2)cc1`, the Ratio [1] is reported as over 1000, the Activity (Mus musculus [2]) is reported as “Active” and the Activity (Mus musculus [3]) is reported as “Dose-dependent effect”. For the same molecule, the IC50 [4] was 2 nM, the Activity (Mus musculus [5]) was “Dose-dependent effect” and the koff [6] was 0.0345 s⁻¹. The Activity (Mus musculus [7]) was “Non-Toxic”, the Activity (Mus musculus [8]) was “Non-Toxic” and the Activity (Mus musculus [9]) was “Active”. The Activity (Mus musculus [10]) was “inactive”, the Activity (Mus musculus [11]) was “inactive” and the Activity (Mus musculus [12]) was “inactive”. For the same molecule, the “inhibition (INH)” value [13] was “Not Active”, the K (Canis lupus familiaris) was 1.25 ×10⁻² /s and the Activity (Mus musculus [14]) was “Non-Toxic”. For the same molecule, the “inhibition (INH)” value [15] was “Not Active”, the inhibition (Endoplasmin) was “Dose-dependent effect” and the Activity (Mus musculus [16]) was “Dose-dependent effect”. The Activity (Mus musculus [17]) was “Non-Toxic” and the Activity (Mus musculus [18]) was “Active”.
